In one experiment the test system is Klebsiella pneumoniae. Kind of experiment: Antimicrobial activity against Klebsiella pneumoniae after 18 hrs. Format: functional, organism-based. A digest of the protocol:
(§1)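 Strains grown on Mueller-Hinton agar, then in Mueller-Hinton broth with CaCl₂/MgCl₂ at 37 °C for 18 h. Serially diluted (K. pneumoniae and P. aeruginosa 10^-6, S. aureus 10^-8, S. pneumoniae 10^-4, as cfu/mL) and equilibrated 30 min at 37 °C. Incubated with samples, shaken at 37 °C and 60% humidity for 18 h. Read at OD650. Streptomycin 50 μg/mL control wells.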

Another experiment deals with Pseudomonas aeruginosa. Nature of the experiment: Antimicrobial activity against Pseudomonas aeruginosa after 18 hrs. Format: functional, organism-based. The essentials:
as §1

The subject of the next experiment is Staphylococcus aureus. Nature of the experiment: Antimicrobial activity against Staphylococcus aureus after 18 hrs. The class given is functional, organism-based. A digest of the protocol: as §1
The next experiment deals with Streptococcus pneumoniae. Kind of experiment: Antimicrobial activity against Streptococcus pneumoniae after 18 hrs. Format: functional, organism-based. A digest of the protocol:
as §1

The subject of another experiment is THP-1. Nature of the experiment: Cytotoxicity against human THP1 cells after 72 hrs by WST-1 assay. The conditions noted are these: THP-1, 72 h. Format: cell-based. The essentials: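 THP-1 cells kept in RPMI 1640 with 10% FBS, 2 mM L-glutamine, penicillin/streptomycin and 10 μM 2-mercaptoethanol at 37 °C, 5% CO₂. Seeded at 2.5 × 10⁴ cells/well and exposed to samples at 250 μg/mL final for 72 h. WST-1 added for 1–2 h, absorbance read at 450 nm. Controls were 10 μM camptothecin and 0.1% DMSO.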
In general terms: Tetrazolium dyes change colour on reduction, which living cells bring about.

Some results are limits rather than exact numbers.

A word on the IC50: it is the concentration that inhibits the measured activity by half. Read a high IC50 as a need for much substance.

With `C=C1CC[C@H]2C(C)(C)[C@H](O)CC[C@]2(C)[C@@H]1C[C@@H]1CCC(=C)[C@H](CC/C(C)=C/COC=O)[C@@]1(C)C(=O)O` [TRICHOMYCIN A], the IC50 in the experiment on Klebsiella pneumoniae was more than 500 µM; with Pseudomonas aeruginosa, more than 500 µM; with Staphylococcus aureus it was 12 µM; in the experiment on Streptococcus pneumoniae it was 5 µM; with THP-1, more than 1000 µM.

Take `C=C1CC[C@H]2C(C)(C)[C@H](O)CC[C@]2(C)[C@@H]1C[C@@H]1CCC(=C)[C@H](CC/C(C)=C/CO)[C@@]1(C)C(=O)O` [TRICHOMYCIN B]: the IC50 with Klebsiella pneumoniae is more than 473 µM; in the experiment on Pseudomonas aeruginosa, more than 473 µM; in the experiment on Staphylococcus aureus, 12 µM; in the experiment on Streptococcus pneumoniae, 6 µM; in the experiment on THP-1, 640 µM.

For the origin of these results see ChEMBL document CHEMBL1158708, “Cerylimycins [corrected] A and B: antibacterial triterpenes from the new species Tricholoma sp. AU1” (J Nat Prod, 2005).
